Measured values: ChEMBL document CHEMBL1157190, “Design, synthesis, and anticonvulsant activity of N-phenylamino derivatives of 3,3-dialkyl-pyrrolidine-2,5-diones and hexahydro-isoindole-1,3-diones” (Bioorg Med Chem, 2008)
Calls of active or inactive are those of the source. No cut-off for these calls is given here.

What was measured:
[1] = system: Mus musculus; experiment: Anticonvulsant activity in ip dosed CF1 albino mouse assessed as inhibition of subcutaneous pentylenetetrazole-induced electrical stimulus at 300 mg/kg after 4 hrs; assay type: functional, organism-based; parameters: dose 300 mg/kg
Method in brief: (§1)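 Male CF-1 mice injected intraperitoneally at 30, 100 and 300 mg/kg, suspended in 0.5% methylcellulose/water. MES or subcutaneous pentylenetetrazole challenge at 0.5 and 4 h; selected compounds also at 1 or 2 h.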

[2] = system: Mus musculus; experiment: Neurotoxicity in ip dosed CF1 albino mouse at 300 mg/kg after 4 hrs by rotarod test; assay type: toxicity, organism-based; parameters: dose 300 mg/kg, route intraperitoneal; details: in vivo
Method in brief: (§2)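 CF-1 mice given 30, 100 or 300 mg/kg ip in 0.5% methylcellulose/water, examined at 0.5 and 4 h. Rotorod test: neurotoxicity is the inability to keep equilibrium on the rod for a given time. Value is the minimum dose giving motor impairment; a dash means none at 300 mg/kg.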

[3] = system: Mus musculus; experiment: Anticonvulsant activity in ip dosed CF1 albino mouse assessed as inhibition of maximal electroshock-induced electrical stimulus at 300 mg/kg after 4 hrs; assay type: functional, organism-based; parameters: dose 300 mg/kg; method in brief: as §1
[4] = system: Mus musculus; experiment: Anticonvulsant activity in ip dosed CF1 albino mouse assessed as inhibition of subcutaneous pentylenetetrazole-induced electrical stimulus after 0.5 hr; assay type: functional; method in brief: as §1
[5] = Lipophilicity, log kw of compound by RP-HPLC; assay type: physicochemical
Method in brief: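 RP-HPLC on a C18 end-capped column at room temperature, with UV detection at 214 nm and uracil as the unretained marker. Capacity factor k = (tr − t0)/t0, from the mean of three measurement sets. log k extrapolated to 100% water (log k = log kw − Sφ) to give log kw.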

[6] = system: Mus musculus; experiment: Neurotoxicity in ip dosed CF1 albino mouse after 0.5 hr by rotarod test; assay type: toxicity, organism-based; details: in vivo; method in brief: as §2
[7] = system: Mus musculus; experiment: Anticonvulsant activity in ip dosed CF1 albino mouse assessed as inhibition of maximal electroshock-induced electrical stimulus after 0.5 hr; assay type: functional; method in brief: as §1
[8] = system: Mus musculus; experiment: Anticonvulsant activity in ip dosed CF1 albino mouse assessed as inhibition of maximal electroshock-induced electrical stimulus at 300 mg/kg after 0.5 hr; assay type: functional, organism-based; parameters: dose 300 mg/kg; method in brief: as §1
[9] = system: Mus musculus; experiment: Anticonvulsant activity in ip dosed CF1 albino mouse assessed as inhibition of subcutaneous pentylenetetrazole-induced electrical stimulus at 300 mg/kg after 0.5 hr; assay type: functional, organism-based; parameters: dose 300 mg/kg; method in brief: as §1
[10] = system: Rattus norvegicus; experiment: Anticonvulsant activity in Sprague-Dawley rat assessed as protection against seizure at 30 mg/kg, po after 4 hrs by maximal electroshock test; assay type: functional
Method in brief: (§3)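 Male Sprague–Dawley rats; compound suspended in 0.5% methylcellulose/water and given orally at a fixed 30 mg/kg, four rats per time point. MES test run at 0.25, 0.5, 1, 2 and 4 h after dosing, with motor impairment checked in parallel. Read-out: number of rats of four protected.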

[11] = system: Mus musculus; experiment: Anticonvulsant activity in ip dosed CF1 albino mouse assessed as inhibition of maximal electroshock-induced electrical stimulus after 4 hrs; assay type: functional; method in brief: as §1
[12] = system: Mus musculus; experiment: Neurotoxicity in ip dosed CF1 albino mouse after 4 hrs by rotarod test; assay type: toxicity, organism-based; details: in vivo; method in brief: as §2
[13] = system: Mus musculus; experiment: Neurotoxicity in ip dosed CF1 albino mouse at 300 mg/kg after 0.5 hr by rotarod test; assay type: toxicity, organism-based; parameters: dose 300 mg/kg, route intraperitoneal; details: in vivo; method in brief: as §2
[14] = system: Rattus norvegicus; experiment: Anticonvulsant activity in Sprague-Dawley rat assessed as protection against seizure at 30 mg/kg, po after 2 hrs by maximal electroshock test; assay type: functional; method in brief: as §3
[15] = system: Rattus norvegicus; experiment: Anticonvulsant activity in Sprague-Dawley rat assessed as protection against seizure at 50 mg/kg, po after 0.5 hr by subcutaneous pentylenetetrazole test; assay type: functional
Method in brief: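 Male Sprague–Dawley rats dosed orally at 50 mg/kg as a 0.5% methylcellulose/water suspension, four animals per time point. Convulsant given subcutaneously at 0.25, 0.5, 1, 2 and 4 h after dosing; rotorod motor impairment assessed in parallel. Read-out: number of rats of four protected.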

Compound: CCC1(C)CC(=O)N(Nc2ccc(C)cc2)C1=O (configuration not stated)
- Activity [1]: inactive
- Activity [2]: Not Active
- Activity [3]: inactive
- Activity [4]: 300 mg/kg
- log K [5]: 1.928
- Activity [6]: 300 mg/kg
- Activity [7]: 300 mg/kg

Compound: CCCCC1(C)CC(=O)N(Nc2ccc(Cl)cc2)C1=O (configuration not stated)
- Activity [1]: inactive
- Activity [8]: inactive
- Activity [2]: Not Active
- Activity [3]: inactive
- log K [5]: 2.638
- Activity [6]: 300 mg/kg
- Activity [9]: inactive

Compound: CCCC1(C)CC(=O)N(Nc2ccc(Br)cc2)C1=O (configuration not stated)
- Activity [10]: inactive
- Activity [4]: 300 mg/kg
- log K [5]: 2.403
- Activity [6]: 300 mg/kg
- Activity [7]: 100 mg/kg
- Activity [11]: 300 mg/kg
- Activity [12]: 300 mg/kg

Compound: CCC1(CC)CC(=O)N(Nc2ccccc2)C1=O
- Activity [1]: inactive
- Activity [8]: inactive
- Activity [2]: Not Active
- Activity [3]: inactive
- log K [5]: 1.826
- Activity [6]: 300 mg/kg
- Activity [9]: inactive

Compound: CCC1(CC)CC(=O)N(Nc2ccc(Br)cc2)C1=O
- Activity [1]: inactive
- Activity [8]: inactive
- Activity [2]: Not Active
- Activity [3]: inactive
- log K [5]: 2.221
- Activity [13]: Not Active
- Activity [9]: inactive

Compound: CCCCC1(C)CC(=O)N(Nc2ccccc2Cl)C1=O (configuration not stated)
- Activity [1]: inactive
- Activity [2]: Not Active
- Activity [3]: inactive
- Activity [4]: 300 mg/kg
- log K [5]: 2.566
- Activity [6]: 300 mg/kg
- Activity [7]: 300 mg/kg

Compound: O=C1C2CCCCC2C(=O)N1Nc1ccc(Cl)cc1 (configuration not stated)
- Activity [1]: inactive
- Activity [8]: inactive
- Activity [2]: Not Active
- Activity [3]: inactive
- Activity [4]: 100 mg/kg
- log K [5]: 2.224
- Activity [13]: Not Active

Compound: CCCCC1(C)CC(=O)N(Nc2ccc(Cl)cc2Cl)C1=O (configuration not stated)
- Activity [1]: inactive
- Activity [2]: Not Active
- Activity [3]: inactive
- Activity [4]: 100 mg/kg
- log K [5]: 2.896
- Activity [6]: 100 mg/kg
- Activity [7]: 100 mg/kg

Compound: CCC1(C)CC(=O)N(Nc2ccccc2C)C1=O (configuration not stated)
- Activity [1]: inactive
- Activity [3]: inactive
- log K [5]: 1.864
- Activity [6]: 100 mg/kg
- Activity [7]: 300 mg/kg
- Activity [12]: 100 mg/kg
- Activity [9]: inactive

Compound: O=C1C2CCCCC2C(=O)N1Nc1ccccc1Cl (configuration not stated)
- Activity [1]: inactive
- Activity [8]: inactive
- Activity [2]: Not Active
- Activity [3]: inactive
- log K [5]: 2.162
- Activity [13]: Not Active
- Activity [9]: inactive

Compound: O=C1C2CCCCC2C(=O)N1Nc1cccc(Cl)c1 (configuration not stated)
- Activity [1]: inactive
- Activity [8]: inactive
- Activity [2]: Not Active
- Activity [3]: inactive
- Activity [4]: 300 mg/kg
- log K [5]: 2.173
- Activity [6]: 300 mg/kg

Compound: CCCC1(C)CC(=O)N(Nc2ccccc2Cl)C1=O (configuration not stated)
- Activity [1]: inactive
- Activity [2]: Not Active
- Activity [3]: inactive
- Activity [4]: 300 mg/kg
- log K [5]: 2.364
- Activity [6]: 300 mg/kg
- Activity [7]: 300 mg/kg

Compound: CCC1(CC)CC(=O)N(Nc2ccc(C)cc2)C1=O
- Activity [1]: inactive
- Activity [2]: Not Active
- Activity [3]: inactive
- log K [5]: 1.999
- Activity [6]: 100 mg/kg
- Activity [7]: 300 mg/kg
- Activity [9]: inactive

Compound: CCC1(C)CC(=O)N(Nc2ccccc2Cl)C1=O (configuration not stated)
- Activity [1]: inactive
- Activity [2]: Not Active
- Activity [3]: inactive
- log K [5]: 2.029
- Activity [6]: 300 mg/kg
- Activity [7]: 300 mg/kg
- Activity [9]: inactive

Compound: CCC1(C)CC(=O)N(Nc2ccccc2)C1=O (configuration not stated)
- Activity [14]: inactive
- Activity [10]: inactive
- Activity [4]: 300 mg/kg
- log K [5]: 1.695
- Activity [6]: 100 mg/kg
- Activity [7]: 300 mg/kg
- Activity [15]: inactive

Compound: CCCC1(C)CC(=O)N(Nc2cccc(Cl)c2)C1=O (configuration not stated)
- Activity [1]: inactive
- Activity [2]: Not Active
- Activity [3]: inactive
- Activity [4]: 300 mg/kg
- log K [5]: 2.401
- Activity [6]: 100 mg/kg
- Activity [7]: 300 mg/kg

Compound: CCC1(CC)CC(=O)N(Nc2ccccc2Cl)C1=O
- Activity [1]: inactive
- Activity [8]: inactive
- Activity [2]: Not Active
- Activity [3]: inactive
- Activity [4]: 300 mg/kg
- log K [5]: 2.244
- Activity [6]: 100 mg/kg

Compound: Cc1ccc(NN2C(=O)CC(C)(C)C2=O)cc1
- Activity [1]: inactive
- Activity [2]: Not Active
- Activity [3]: inactive
- Activity [4]: 300 mg/kg
- log K [5]: 1.642
- Activity [6]: 100 mg/kg
- Activity [7]: 300 mg/kg

Compound: CCCC1(C)CC(=O)N(Nc2ccc(Cl)cc2)C1=O (configuration not stated)
- Activity [10]: inactive
- Activity [4]: 100 mg/kg
- log K [5]: 2.445
- Activity [6]: 100 mg/kg
- Activity [7]: 100 mg/kg
- Activity [11]: 300 mg/kg
- Activity [12]: 300 mg/kg

Compound: CC1(C)CC(=O)N(Nc2ccccc2Cl)C1=O
- Activity [1]: inactive
- Activity [2]: Not Active
- Activity [3]: inactive
- Activity [4]: 300 mg/kg
- log K [5]: 1.876
- Activity [6]: 30 mg/kg
- Activity [7]: 100 mg/kg

Compound: CNN1C(=O)CC(C)(C)C1=O
- Activity [1]: inactive
- Activity [8]: inactive
- Activity [2]: Not Active
- Activity [3]: inactive
- Activity [13]: Not Active
- Activity [9]: inactive

Compound: O=C1C2CCCCC2C(=O)N1Nc1ccc(Cl)cc1Cl (configuration not stated)
- Activity [1]: inactive
- log K [5]: 2.425
- Activity [6]: 300 mg/kg
- Activity [11]: 100 mg/kg
- Activity [12]: 300 mg/kg
- Activity [9]: inactive
